Marks after values point to notes of the source that are not given here. Residues, ends and D or L forms follow the SMILES beside them.
Experiments:
[1] = Serum biochemistry of cynomolgus monkeys at the end of treatment; format: in vivo; conditions: median (IQR)
Summary of the method: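 GLP 10-day study in male and female cynomolgus monkeys (n = 3-5/sex/group) dosed once daily with 0 (placebo), 5, 10 or 15 mg/kg test compound by i.v. infusion over 60 ± 5 min. Hematology, serum chemistry and coagulation were taken at end of treatment and reported as median (IQR). Dose groups were compared by Kruskal-Wallis with Dunn's multiple comparison test.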

[2] = Coagulation in rats at the end of treatment; format: in vivo, Sprague-Dawley rats; conditions: median (IQR)

With CC[C@H](C)[C@@H]1NC(=O)[C@@H]2CSSC[C@H](NC(=O)[C@H](CCCNC(=N)N)NC(=O)[C@@H]3CSSC[C@H](NC1=O)C(=O)N[C@@H]([C@@H](C)O)C(=O)N[C@@H](CCCNC(=N)N)C(=O)NCC(=O)N[C@@H](Cc1ccccc1)C(=O)N3)C(=O)N[C@@H](CC(C)C)C(=O)N[C@H]1CSSC[C@H](NC(=O)[C@H](C(C)C)NC(=O)CNC(=O)[C@H](CCCNC(=N)N)NC(=O)[C@H](CCCNC(=N)N)NC1=O)C(=O)N[C@@H](CCCNC(=N)N)C(=O)N2 [RTD-1, Rhesus theta (θ) defensin-1] (HELM PEPTIDE1{G.F.C.R.C.L.C.R.R.G.V.C.R.C.I.C.T.R}$PEPTIDE1,PEPTIDE1,3:R3-16:R3|PEPTIDE1,PEPTIDE1,5:R3-14:R3|PEPTIDE1,PEPTIDE1,7:R3-12:R3|PEPTIDE1,PEPTIDE1,1:R1-18:R2$$$V2.0) the A/G ([1]; female, 5 mg/kg/day) was 1.7 (0.2), the ALP ([1]; female, 5 mg/kg/day) was 576.0 (132.0) U/L and the ALT ([1]; female, 5 mg/kg/day) was 112.0 (50.0) U/L. The AST ([1]; female, 5 mg/kg/day) was 69.0 (22.0) U/L, the Albumin ([1]; female, 5 mg/kg/day) was 4.5 (0.5) g/dL and the CK ([1]; female, 5 mg/kg/day) was 301.0 (38.0) U/L. For the same compound, the Calcium ([1]; female, 5 mg/kg/day) was 10.0 (0.4) mg/dL, the Chloride ([1]; female, 5 mg/kg/day) was 107.0 (1.5) mmol/L and the Cholesterol ([1]; female, 5 mg/kg/day) was 104.0 (17.5) mg/dL. The Creatinine ([1]; female, 5 mg/kg/day) was 0.5 (0.1) mg/dL, the GGT ([1]; female, 5 mg/kg/day) was 92.0 (14.0) U/L and the Globulin ([1]; female, 5 mg/kg/day) was 2.7 (0.4) g/dL. The Glucose ([1]; female, 5 mg/kg/day) was 60.0 (7.5) mg/dL, the Phos ([1]; female, 5 mg/kg/day) was 5.7 (0.2) mg/dL and the Potassium ([1]; female, 5 mg/kg/day) was 4.9 (0.6) mmol/L. The Sodium ([1]; female, 5 mg/kg/day) was 146.0 (0.0) mmol/L, the T-Bil ([1]; female, 5 mg/kg/day) was 0.2 (0.0) mg/dL and the TP ([1]; female, 5 mg/kg/day) was 7.6 (0.7) g/dL. For the same compound, the Triglycerides ([1]; female, 5 mg/kg/day) was 49.0 (8.5) mg/dL, the “Urea N” value ([1]; female, 5 mg/kg/day) was 15.0 (4.0) mg/dL and the A/G ([1]; female, 10 mg/kg/day) was 1.6 (0.2). The ALP ([1]; female, 10 mg/kg/day) was 915.0 (64.0) U/L, the ALT ([1]; female, 10 mg/kg/day) was 126.0 (87.5) U/L and the AST ([1]; female, 10 mg/kg/day) was 104.0 (16.0) U/L. For the same compound, the Albumin ([1]; female, 10 mg/kg/day) was 4.3 (0.1) g/dL, the CK ([1]; female, 10 mg/kg/day) was 1,102.0 (1,584.0) U/L and the Calcium ([1]; female, 10 mg/kg/day) was 10.0 (0.1) mg/dL. For the same compound, the Chloride ([1]; female, 10 mg/kg/day) was 109.0 (2.0) mmol/L, the Cholesterol ([1]; female, 10 mg/kg/day) was 91.0 (10.5) mg/dL and the Creatinine ([1]; female, 10 mg/kg/day) was 0.6 (0.1) mg/dL. For the same compound, the GGT ([1]; female, 10 mg/kg/day) was 88.0 (7.0) U/L, the Globulin ([1]; female, 10 mg/kg/day) was 2.7 (0.4) g/dL and the Glucose ([1]; female, 10 mg/kg/day) was 59.0 (6.5) mg/dL. For the same compound, the Phos ([1]; female, 10 mg/kg/day) was 5.3 (0.6) mg/dL, the Potassium ([1]; female, 10 mg/kg/day) was 5.1 (0.9) mmol/L and the Sodium ([1]; female, 10 mg/kg/day) was 146.0 (3.0) mmol/L. The T-Bil ([1]; female, 10 mg/kg/day) was 0.2 (0.1) mg/dL, the TP ([1]; female, 10 mg/kg/day) was 7.0 (0.3) g/dL and the Triglycerides ([1]; female, 10 mg/kg/day) was 49.0 (1.5) mg/dL. The “Urea N” value ([1]; female, 10 mg/kg/day) was 16.0 (4.5) mg/dL, the A/G ([1]; female, 15 mg/kg/day) was 1.5 (0.0) and the ALP ([1]; female, 15 mg/kg/day) was 943.0 (411.0) U/L. The ALT ([1]; female, 15 mg/kg/day) was 92.0 (36.0) U/L, the AST ([1]; female, 15 mg/kg/day) was 95.0 (45.0) U/L and the Albumin ([1]; female, 15 mg/kg/day) was 4.3 (0.6) g/dL. The CK ([1]; female, 15 mg/kg/day) was 891.0 (603.0) U/L, the Calcium ([1]; female, 15 mg/kg/day) was 10.2 (0.4) mg/dL and the Chloride ([1]; female, 15 mg/kg/day) was 111.0 (1.0) mmol/L. The Cholesterol ([1]; female, 15 mg/kg/day) was 94.0 (13.0) mg/dL, the Creatinine ([1]; female, 15 mg/kg/day) was 0.7 (0.1) mg/dL and the GGT ([1]; female, 15 mg/kg/day) was 99.0 (37.0) U/L. For the same compound, the Globulin ([1]; female, 15 mg/kg/day) was 2.8 (0.1) g/dL, the Glucose ([1]; female, 15 mg/kg/day) was 78.0 (18.0)^c mg/dL and the Phos ([1]; female, 15 mg/kg/day) was 5.3 (0.3)^c mg/dL. For the same compound, the Potassium ([1]; female, 15 mg/kg/day) was 6.0 (1.0) mmol/L, the Sodium ([1]; female, 15 mg/kg/day) was 146.0 (4.0) mmol/L and the T-Bil ([1]; female, 15 mg/kg/day) was 0.2 (0.2) mg/dL. For the same compound, the TP ([1]; female, 15 mg/kg/day) was 7.1 (0.8) g/dL, the Triglycerides ([1]; female, 15 mg/kg/day) was 56.0 (11.0) mg/dL and the “Urea N” value ([1]; female, 15 mg/kg/day) was 18.0 (1.0) mg/dL. For the same compound, the A/G ([1]; male, 5 mg/kg/day) was 1.8 (0.1), the ALP ([1]; male, 5 mg/kg/day) was 802.0 (253.0) U/L and the ALT ([1]; male, 5 mg/kg/day) was 172.0 (125.0) U/L. For the same compound, the AST ([1]; male, 5 mg/kg/day) was 122.0 (190.0) U/L, the Albumin ([1]; male, 5 mg/kg/day) was 4.8 (0.2) g/dL and the CK ([1]; male, 5 mg/kg/day) was 888.0 (13,478.0) U/L. The Calcium ([1]; male, 5 mg/kg/day) was 9.8 (0.5) mg/dL, the Chloride ([1]; male, 5 mg/kg/day) was 110.0 (2.0) mmol/L and the Cholesterol ([1]; male, 5 mg/kg/day) was 110.0 (15.5) mg/dL. The Creatinine ([1]; male, 5 mg/kg/day) was 0.8 (0.2) mg/dL, the GGT ([1]; male, 5 mg/kg/day) was 137.0 (31.5) U/L and the Globulin ([1]; male, 5 mg/kg/day) was 2.7 (0.1) g/dL. For the same compound, the Glucose ([1]; male, 5 mg/kg/day) was 111.0 (26.5) mg/dL, the Phos ([1]; male, 5 mg/kg/day) was 5.5 (1.7) mg/dL and the Potassium ([1]; male, 5 mg/kg/day) was 6.0 (1.4) mmol/L. The Sodium ([1]; male, 5 mg/kg/day) was 147.0 (4.0) mmol/L, the T-Bil ([1]; male, 5 mg/kg/day) was 0.3 (0.1) mg/dL and the TP ([1]; male, 5 mg/kg/day) was 7.5 (0.2) g/dL. For the same compound, the Triglycerides ([1]; male, 5 mg/kg/day) was 46.0 (18.5) mg/dL, the “Urea N” value ([1]; male, 5 mg/kg/day) was 15.0 (3.5) mg/dL and the A/G ([1]; male, 10 mg/kg/day) was 1.7 (0.2). For the same compound, the ALP ([1]; male, 10 mg/kg/day) was 753.0 (3.5) U/L, the ALT ([1]; male, 10 mg/kg/day) was 105.0 (26.5) U/L and the AST ([1]; male, 10 mg/kg/day) was 105.0 (43.5) U/L. For the same compound, the Albumin ([1]; male, 10 mg/kg/day) was 4.7 (0.2) g/dL, the CK ([1]; male, 10 mg/kg/day) was 515.0 (2,756.5) U/L and the Calcium ([1]; male, 10 mg/kg/day) was 10.5 (0.4) mg/dL. The Chloride ([1]; male, 10 mg/kg/day) was 110.0 (1.5) mmol/L, the Cholesterol ([1]; male, 10 mg/kg/day) was 99.0 (16.5) mg/dL and the Creatinine ([1]; male, 10 mg/kg/day) was 0.6 (0.1) mg/dL. For the same compound, the GGT ([1]; male, 10 mg/kg/day) was 119.0 (32.5) U/L, the Globulin ([1]; male, 10 mg/kg/day) was 2.9 (0.4) g/dL and the Glucose ([1]; male, 10 mg/kg/day) was 71.0 (23.0) mg/dL. For the same compound, the Phos ([1]; male, 10 mg/kg/day) was 5.4 (0.8) mg/dL, the Potassium ([1]; male, 10 mg/kg/day) was 5.9 (0.9) mmol/L and the Sodium ([1]; male, 10 mg/kg/day) was 150.0 (3.0) mmol/L. For the same compound, the T-Bil ([1]; male, 10 mg/kg/day) was 0.3 (0.0) mg/dL, the TP ([1]; male, 10 mg/kg/day) was 7.5 (0.5) g/dL and the Triglycerides ([1]; male, 10 mg/kg/day) was 32.0 (6.0) mg/dL. For the same compound, the “Urea N” value ([1]; male, 10 mg/kg/day) was 20.0 (3.5) mg/dL, the A/G ([1]; male, 15 mg/kg/day) was 1.6 (0.2) and the ALP ([1]; male, 15 mg/kg/day) was 957.0 (638.0) U/L. The ALT ([1]; male, 15 mg/kg/day) was 88.0 (17.0) U/L, the AST ([1]; male, 15 mg/kg/day) was 103.0 (40.0) U/L and the Albumin ([1]; male, 15 mg/kg/day) was 4.4 (0.2) g/dL. The CK ([1]; male, 15 mg/kg/day) was 518.0 (1,392.0) U/L, the Calcium ([1]; male, 15 mg/kg/day) was 10.1 (0.3) mg/dL and the Chloride ([1]; male, 15 mg/kg/day) was 112.0 (1.0) mmol/L. The Cholesterol ([1]; male, 15 mg/kg/day) was 105.0 (50.0) mg/dL, the Creatinine ([1]; male, 15 mg/kg/day) was 0.6 (0.1) mg/dL and the GGT ([1]; male, 15 mg/kg/day) was 101.0 (6.0) U/L. For the same compound, the Globulin ([1]; male, 15 mg/kg/day) was 2.9 (0.5) g/dL, the Glucose ([1]; male, 15 mg/kg/day) was 67.0 (5.0) mg/dL and the Phos ([1]; male, 15 mg/kg/day) was 5.2 (0.6) mg/dL. For the same compound, the Potassium ([1]; male, 15 mg/kg/day) was 5.8 (0.6) mmol/L, the Sodium ([1]; male, 15 mg/kg/day) was 149.0 (2.0) mmol/L and the T-Bil ([1]; male, 15 mg/kg/day) was 0.2 (0.2) mg/dL. For the same compound, the TP ([1]; male, 15 mg/kg/day) was 7.5 (0.8) g/dL, the Triglycerides ([1]; male, 15 mg/kg/day) was 78.0 (52.0) mg/dL and the “Urea N” value ([1]; male, 15 mg/kg/day) was 15.0 (2.0) mg/dL. The APTT ([2]; female, 5 mg/kg) was 10.60 (0.70) s, the Fibrinogen ([2]; female, 5 mg/kg) was 223.00 (80.00) mg/dL and the PT ([2]; female, 5 mg/kg) was 16.30 (1.40) s. For the same compound, the APTT ([2]; female, 10 mg/kg) was 10.85 (2.43) s, the Fibrinogen ([2]; female, 10 mg/kg) was 283.00 (36.50) mg/dL and the PT ([2]; female, 10 mg/kg) was 17.05 (0.60) s. For the same compound, the APTT ([2]; female, 20 mg/kg, day 2) was 29.20 (20.65)^b^,^c^,^d s, the Fibrinogen ([2]; female, 20 mg/kg, day 2) was 83.00 (151.75)^d mg/dL and the PT ([2]; female, 20 mg/kg, day 2) was 23.45 (9.75)^b^,^c s. The APTT ([2]; male, 5 mg/kg) was 14.80 (0.98) s, the Fibrinogen ([2]; male, 5 mg/kg) was 262.50 (9.00) mg/dL and the PT ([2]; male, 5 mg/kg) was 15.95 (0.50) s. For the same compound, the APTT ([2]; male, 10 mg/kg) was 14.60 (1.05) s, the Fibrinogen ([2]; male, 10 mg/kg) was 261.00 (54.75) mg/dL and the PT ([2]; male, 10 mg/kg) was 17.50 (1.40) s. For the same compound, the APTT ([2]; male, 20 mg/kg, day 2) was 18.50 (3.13)^b^,^c^,^d s, the Fibrinogen ([2]; male, 20 mg/kg, day 2) was 98.00 (18.50)^b^,^c^,^d mg/dL and the PT ([2]; male, 20 mg/kg, day 2) was 21.25 (1.40)^b^,^c s.

Source: PMC8923172 (Antimicrobial Agents and Chemotherapy, 2022)
